Data: ChEMBL document CHEMBL3124872, “Discovery and early development of TMC647055, a non-nucleoside inhibitor of the hepatitis C virus NS5B polymerase” (J Med Chem, 2014)
Active and inactive are the calls of the source. The calls are words filed in the database; no cut-off is given here.

Key:
Homo sapiens [1] = test: Drug metabolism in human assessed as CYP3A4-induced 4-beta-hydroxycholesterol level at 300 to 1250 mg, po bid for 5 days followed by morning dose on day 6; format: ADME, organism-based; conditions: in vivo, 120 h
Procedure, shortened: (§1)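 Healthy volunteers given oral b.i.d. doses of 300, 1000 or 1250 mg for 5 days plus a morning dose on day 6, in hydroxypropyl-β-cyclodextrin vehicle; adverse events, laboratory parameters, vital signs, food consumption, appetite, ECG and plasma 4-β-hydroxycholesterol (CYP3A4 induction marker) monitored.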

[2] = Selectivity ratio of EC50 for Hepatitis C virus genotype 2b to EC50 for wild-type Hepatitis C virus Con 1b; format: functional
Procedure, shortened: (§2)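 Transient replicon assay using chimeric replicons carrying NS5B from genotype 2a or 2b patient isolates. EC50 was compared with that against the genotype 1b replicon.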

Homo sapiens [3] = test: Toxicity in HCV genotype 1-infected patient assessed as effect on ECG profile at 500 to 1000 mg, po bid for 5 days followed by morning dose on day 6; format: organism-based; conditions: in vivo, 120 h
Procedure, shortened: (§3)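 HCV genotype 1-infected patients given oral b.i.d. doses of 500 or 1000 mg for 5 days plus a morning dose on day 6, in hydroxypropyl-β-cyclodextrin vehicle; adverse events with grading, laboratory parameters, vital signs, food consumption, appetite and ECG monitored.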

Homo sapiens [4] = test: Toxicity in human assessed as effect on ECG profile at 300 to 1250 mg, po bid for 5 days followed by morning dose on day 6; format: organism-based; conditions: in vivo, 120 h; procedure, shortened: as §1
Homo sapiens [5] = test: Toxicity in human assessed as effect on appetite at 300 to 1250 mg, po bid for 5 days followed by morning dose on day 6; format: organism-based; conditions: in vivo, 120 h; procedure, shortened: as §1
Homo sapiens [6] = test: Toxicity in HCV genotype 1-infected patient assessed as effect on food consumption at 500 to 1000 mg, po bid for 5 days followed by morning dose on day 6; format: organism-based; conditions: in vivo, 120 h; procedure, shortened: as §3
Homo sapiens [7] = test: Toxicity in HCV genotype 1-infected patient assessed as effect on vital signs at 500 to 1000 mg, po bid for 5 days followed by morning dose on day 6; format: organism-based; conditions: in vivo, 120 h; procedure, shortened: as §3
Homo sapiens [8] = test: Toxicity in human assessed as effect on laboratory parameters at 300 to 1250 mg, po bid for 5 days followed by morning dose on day 6; format: organism-based; conditions: in vivo, 120 h; procedure, shortened: as §1
Homo sapiens [9] = test: Toxicity in HCV genotype 1-infected patient assessed as grade-4 adverse events at 500 to 1000 mg, po bid for 5 days followed by morning dose on day 6; format: organism-based; conditions: in vivo, 120 h; procedure, shortened: as §3
Homo sapiens [10] = test: Toxicity in human assessed as grade-4 adverse events at 300 to 1250 mg, po bid for 5 days followed by morning dose on day 6; format: organism-based; conditions: in vivo, 120 h
Procedure, shortened: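 Oral b.i.d. dosing for 5 days plus a single morning dose on day 6, in a hydroxypropyl-β-cyclodextrin vehicle. Healthy volunteers received 300, 1000 or 1250 mg; HCV genotype 1-infected patients received 500 or 1000 mg. Monitoring covered adverse events graded by severity, laboratory parameters, vital signs, food consumption, appetite and ECG.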

Homo sapiens [11] = test: Toxicity in HCV genotype 1-infected patient assessed as gastrointestinal side-effects at 500 to 1000 mg, po bid for 5 days followed by morning dose on day 6; format: organism-based; conditions: in vivo, 120 h; procedure, shortened: as §3
Hepatitis C virus [12] = test: Antiviral activity against Hepatitis C virus genotype 1b infected in human HuH7 assessed as clearance of replicon cells at 3.75 uM preincubated for 2 weeks followed by 3 week rebound phase by RT-PCR analysis; format: functional, organism-based; conditions: Hepacivirus hominis, Huh-7
Procedure, shortened: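 Clearance-and-rebound test in Huh7-Luc genotype 1b replicon cells. Cells were incubated with inhibitor (3.75 μM alone) for 14 days, then held for a 3-week rebound phase without inhibitor. Replicon RNA was followed for clearance and rebound.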

Hepatitis C virus [13] = test: Antiviral activity against Hepatitis C virus harboring […] L31V mutant infected in human HuH7 by luciferase reporter gene assay; format: functional, organism-based; conditions: Hepacivirus hominis; Huh-7
Hepatitis C virus [14] = test: Antiviral activity against Hepatitis C virus harboring […] A156V mutant infected in human HuH7 by luciferase reporter gene assay; format: functional, organism-based; conditions: Hepacivirus hominis; Huh-7
Hepatitis C virus [15] = test: Antiviral activity against Hepatitis C virus harboring NS5B C316Y mutant infected in human HuH7 by luciferase reporter gene assay; format: functional, organism-based; conditions: Hepacivirus hominis; Huh-7
[16] = Selectivity ratio of EC50 for Hepatitis C virus genotype 2a to EC50 for wild-type Hepatitis C virus Con 1b; format: functional; procedure, shortened: as §2
Hepatitis C virus [17] = test: Antiviral activity against Hepatitis C virus genotype 4a infected in human HuH7 by transient replicon assay; format: functional, organism-based, Hepacivirus hominis; conditions: Huh-7
Procedure, shortened: (§4)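 Transient replicon assay using chimeric replicons whose NS5B region is derived from patient isolates of the stated genotype.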

Hepatitis C virus [18] = test: Antiviral activity against Hepatitis C virus genotype 3a infected in human HuH7 by transient replicon assay; format: functional, organism-based, Hepacivirus hominis; conditions: Huh-7; procedure, shortened: as §4
Hepatitis C virus [19] = test: Antiviral activity against Hepatitis C virus genotype 2a infected in human HuH7 by transient replicon assay; format: functional, organism-based, Hepacivirus hominis; conditions: Huh-7; procedure, shortened: as §4
Hepatitis C virus [20] = test: Antiviral activity against Hepatitis C virus genotype 1b infected in human HuH7 by transient replicon assay; format: functional, organism-based, Hepacivirus hominis; conditions: Huh-7; procedure, shortened: as §4
Hepatitis C virus [21] = test: Antiviral activity against wild-type Hepatitis C virus Con 1b infected in human HuH7 by transient replicon assay; format: functional, organism-based, Hepacivirus hominis; conditions: isolate Con1, Huh-7
[22] = Binding affinity to Hepatitis C virus genotype 5a NS5B by surface plasmon resonance analysis; set-up: species or system Hepatitis C virus subtype 5a
Procedure, shortened: (§5)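 Surface plasmon resonance binding to NS5B polymerase of the stated genotype; association and dissociation rate constants measured, from which Kd and residence half-life were derived; median Kd reported.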

[23] = Binding affinity to Hepatitis C virus genotype 4a NS5B by surface plasmon resonance analysis; set-up: species or system Hepatitis C virus subtype 4a; procedure, shortened: as §5
[24] = Binding affinity to Hepatitis C virus genotype 1b NS5B by surface plasmon resonance analysis; set-up: species or system Hepatitis C virus subtype 1b; procedure, shortened: as §5
[25] = Cytotoxicity against HEK293T cells after 3 days by resazurin-based fluorescence analysis; format: cell-based, HEK-293T; conditions: human
[26] = Cytotoxicity against human MRC5 cells after 3 days by resazurin-based fluorescence analysis; format: cell-based
Hepatitis C virus [27] = test: Antiviral activity against Hepatitis C virus genotype 1b infected in human HuH7 cells after 72 hrs by luciferase reporter gene assay in presence of 40% human plasma relative to control; format: functional, Hepacivirus hominis, Huh-7
Plasma = test: Fraction unbound in human plasma; format: ADME, cell-free
[28] = Cytotoxicity against human HuH7 cells; format: cell-based, Huh-7
Hepatitis C virus [29] = test: Antiviral activity against Hepatitis C virus genotype 1a infected in human assessed as reduction in plasma HCV RNA level administered for 10 days measured on day 11; format: functional, organism-based; conditions: Hepacivirus hominis, subtype 1a
Procedure, shortened: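 HCV genotype 1a- and 1b-infected patients received oral 1000 mg b.i.d. together with an NS3/4A protease inhibitor at 150 mg q.d. for 10 days. The read-out was the median decrease in plasma HCV RNA (log10 IU/mL) at day 11.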

Hepatitis C virus [30] = test: Antiviral activity against Hepatitis C virus genotype 1b infected in human assessed as log10 reduction in HCV RNA level at 500 mg, po bid for 5 days followed by morning dose on day 6 relative to control; format: functional, Hepacivirus hominis
Procedure, shortened: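 Oral b.i.d. dosing of HCV genotype 1-infected patients at 500 mg or 1000 mg for 5 days, plus a morning dose on day 6, in hydroxypropyl-β-cyclodextrin vehicle. Read-out was the median maximum decrease in plasma HCV RNA from baseline (log10), using patients with HCV RNA data available up to Day 6.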

[31] = Inhibition of His6-tagged Hepatitis C virus Con 1b NS5B delta21 RNA dependent RNA polymerase expressed in Escherichia coli Rosetta 2 (DE3) after 2 hrs by primer-dependent transcription assay in presence of 5'-biotinylated rG13 primer

**Q.** Which results are given for COc1ccc2c(c1)C=C1Cn3c-2c(C2CCCCC2)c2ccc(cc23)C(=O)NS(=O)(=O)N(C)CCOCCN(C)C1=O [TMC-647055]?
**A.** Drug metabolism (Homo sapiens [1]): Active; Ratio EC50 [2]: >200; Activity (Homo sapiens [3]): Non-toxic; Activity (Homo sapiens [4]): Non-toxic; Activity (Homo sapiens [5]): Non-toxic; Activity (Homo sapiens [6]): Non-toxic; Activity (Homo sapiens [7]): Non-toxic; Activity (Homo sapiens [8]): Non-toxic; Activity (Homo sapiens [9]): Non-toxic; Activity (Homo sapiens [10]): Non-toxic; Activity (Homo sapiens [11]): Toxic; Activity (Hepatitis C virus [12]): inactive; Activity (Hepatitis C virus [13]): Active; Activity (Hepatitis C virus [14]): Active; Activity (Hepatitis C virus [15]): Active; Ratio EC50 [16]: >200; EC50 (Hepatitis C virus [17]): 97 nM; EC50 (Hepatitis C virus [18]): 88 nM; EC50 (Hepatitis C virus [19]): 12500 nM; EC50 (Hepatitis C virus [20]): 27 nM; EC50 (Hepatitis C virus [21]): 51 nM; Kd [22]: 21 nM; Kd [23]: 2 nM; Kd [24]: 3.9 nM; CC50 at 72 h [25]: > 50000 nM; CC50 at 72 h [26]: > 50000 nM; fold change (FC) (Hepatitis C virus [27]): 9; Fu (Plasma): 0.3%; CC50 [28]: 42100 nM; Activity (Hepatitis C virus [29]): Active; FC (Hepatitis C virus [30]): 3.3; IC50 [31]: 34 nM
